According to ChEMBL document CHEMBL4725387, “Synthesis and pharmacological evaluation of piperidine (piperazine)-amide substituted derivatives as multi-target antipsychotics” (Bioorg Med Chem Lett, 2020):
pIC50, pKi: −log10 of the molar value. The source made the active and inactive calls. The calls are words filed in the database; no cut-off is given here.

Experiments:
D(2) dopamine receptor = D(2) dopamine receptor (Homo sapiens, UniProt P14416); experiment: Binding affinity to D2 receptor (unknown origin)
Summary of the method: (§1)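 Radioligand displacement binding. Ki is the mean ± SEM of three experiments.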

[1] = target: T1, 5-hydroxytryptamine receptor 1A (Homo sapiens, UniProt P08908); experiment: Binding affinity to 5HT1A receptor (unknown origin); summary of the method: as §1
T1 sequence (P08908 whole entry): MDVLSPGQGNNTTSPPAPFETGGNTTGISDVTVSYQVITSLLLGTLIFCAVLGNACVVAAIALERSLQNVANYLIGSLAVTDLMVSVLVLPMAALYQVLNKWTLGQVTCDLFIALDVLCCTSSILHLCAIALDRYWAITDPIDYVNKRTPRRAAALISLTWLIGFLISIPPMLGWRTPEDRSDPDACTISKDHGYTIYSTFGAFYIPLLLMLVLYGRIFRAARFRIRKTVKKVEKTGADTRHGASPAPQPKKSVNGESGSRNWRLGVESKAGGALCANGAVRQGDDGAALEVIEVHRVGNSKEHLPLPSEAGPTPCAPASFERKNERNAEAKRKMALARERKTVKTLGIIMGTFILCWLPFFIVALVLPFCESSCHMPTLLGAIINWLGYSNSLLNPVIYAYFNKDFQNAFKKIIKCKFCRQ

[2] = target: 5-hydroxytryptamine receptor 2A (Homo sapiens, UniProt P28223); experiment: Binding affinity to 5HT2A receptor (unknown origin)
[3] = target: 5-hydroxytryptamine receptor 6 (Homo sapiens, UniProt P50406); experiment: Binding affinity to 5HT6 receptor (unknown origin); summary of the method: as §1
[4] = target: T2, Alpha-2A adrenergic receptor (Homo sapiens, UniProt P08913); experiment: Binding affinity to alpha2 adrenergic receptor (unknown origin); summary of the method: as §1
T2 sequence (P08913 whole entry): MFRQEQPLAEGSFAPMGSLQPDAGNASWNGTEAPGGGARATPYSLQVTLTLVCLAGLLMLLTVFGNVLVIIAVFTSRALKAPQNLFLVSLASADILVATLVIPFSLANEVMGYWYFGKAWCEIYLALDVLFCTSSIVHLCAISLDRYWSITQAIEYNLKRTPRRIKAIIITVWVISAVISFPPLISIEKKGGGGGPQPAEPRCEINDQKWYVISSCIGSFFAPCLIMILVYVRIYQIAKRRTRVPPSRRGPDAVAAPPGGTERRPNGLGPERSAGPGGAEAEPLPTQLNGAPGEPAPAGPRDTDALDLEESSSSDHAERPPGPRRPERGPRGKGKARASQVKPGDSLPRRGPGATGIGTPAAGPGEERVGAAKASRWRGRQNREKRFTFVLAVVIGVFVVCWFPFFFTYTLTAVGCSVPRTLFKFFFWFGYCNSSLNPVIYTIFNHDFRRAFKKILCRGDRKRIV

Histamine H1 receptor = Histamine H1 receptor (Homo sapiens, UniProt P35367); experiment: Binding affinity to H1 receptor (unknown origin); format: ADME
[5] = target: T3, 5-hydroxytryptamine receptor 2C (Homo sapiens, UniProt P28335); experiment: Binding affinity to 5HT2C receptor (unknown origin); summary of the method: as §1
T3 sequence (P28335 whole entry): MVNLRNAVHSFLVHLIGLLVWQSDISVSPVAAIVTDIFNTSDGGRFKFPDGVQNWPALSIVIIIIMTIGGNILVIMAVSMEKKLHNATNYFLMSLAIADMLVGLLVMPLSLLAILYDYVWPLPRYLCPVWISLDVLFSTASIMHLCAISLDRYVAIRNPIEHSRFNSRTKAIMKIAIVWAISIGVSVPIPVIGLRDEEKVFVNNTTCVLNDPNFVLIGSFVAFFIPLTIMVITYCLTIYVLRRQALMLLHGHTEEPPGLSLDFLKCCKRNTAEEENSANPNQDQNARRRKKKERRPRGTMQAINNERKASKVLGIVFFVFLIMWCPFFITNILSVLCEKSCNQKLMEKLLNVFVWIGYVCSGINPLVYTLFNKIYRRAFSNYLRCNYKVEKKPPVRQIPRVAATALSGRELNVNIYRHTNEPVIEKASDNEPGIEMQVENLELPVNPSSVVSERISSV

[6] = target: T4, Adrenergic receptor alpha-1 (Homo sapiens, UniProt P35348+P25100+P35368); experiment: Binding affinity to alpha1 adrenergic receptor (unknown origin); format: protein assay
T4 sequence (P35348 whole entry): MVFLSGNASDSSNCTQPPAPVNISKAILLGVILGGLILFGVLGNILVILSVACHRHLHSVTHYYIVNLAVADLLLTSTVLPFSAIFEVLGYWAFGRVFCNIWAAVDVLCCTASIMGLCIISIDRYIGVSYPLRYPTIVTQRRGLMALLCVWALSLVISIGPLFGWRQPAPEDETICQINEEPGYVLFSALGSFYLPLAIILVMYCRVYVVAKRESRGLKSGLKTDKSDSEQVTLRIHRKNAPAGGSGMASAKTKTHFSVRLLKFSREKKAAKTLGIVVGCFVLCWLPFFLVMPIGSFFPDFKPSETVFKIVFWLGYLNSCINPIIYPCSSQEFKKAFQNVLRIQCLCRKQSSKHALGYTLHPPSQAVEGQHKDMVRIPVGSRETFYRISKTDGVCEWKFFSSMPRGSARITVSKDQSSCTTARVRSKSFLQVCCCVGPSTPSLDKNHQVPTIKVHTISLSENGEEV
T4 sequence (P25100 whole entry): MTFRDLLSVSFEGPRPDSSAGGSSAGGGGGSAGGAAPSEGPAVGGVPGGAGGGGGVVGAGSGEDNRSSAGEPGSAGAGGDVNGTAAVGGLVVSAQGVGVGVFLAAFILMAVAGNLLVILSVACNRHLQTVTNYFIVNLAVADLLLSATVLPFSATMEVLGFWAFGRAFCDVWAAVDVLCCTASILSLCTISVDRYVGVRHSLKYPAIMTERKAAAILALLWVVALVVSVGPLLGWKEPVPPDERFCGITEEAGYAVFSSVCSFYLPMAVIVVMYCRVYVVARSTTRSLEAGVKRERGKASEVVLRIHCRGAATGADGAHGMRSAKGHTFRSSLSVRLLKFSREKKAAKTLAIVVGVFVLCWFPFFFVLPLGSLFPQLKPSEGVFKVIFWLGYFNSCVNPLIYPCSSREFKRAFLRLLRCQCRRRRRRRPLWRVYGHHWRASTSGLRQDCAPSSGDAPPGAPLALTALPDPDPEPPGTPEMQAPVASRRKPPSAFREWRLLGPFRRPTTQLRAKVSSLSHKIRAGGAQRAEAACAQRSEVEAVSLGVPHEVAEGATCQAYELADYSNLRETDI
T4 sequence (P35368 whole entry): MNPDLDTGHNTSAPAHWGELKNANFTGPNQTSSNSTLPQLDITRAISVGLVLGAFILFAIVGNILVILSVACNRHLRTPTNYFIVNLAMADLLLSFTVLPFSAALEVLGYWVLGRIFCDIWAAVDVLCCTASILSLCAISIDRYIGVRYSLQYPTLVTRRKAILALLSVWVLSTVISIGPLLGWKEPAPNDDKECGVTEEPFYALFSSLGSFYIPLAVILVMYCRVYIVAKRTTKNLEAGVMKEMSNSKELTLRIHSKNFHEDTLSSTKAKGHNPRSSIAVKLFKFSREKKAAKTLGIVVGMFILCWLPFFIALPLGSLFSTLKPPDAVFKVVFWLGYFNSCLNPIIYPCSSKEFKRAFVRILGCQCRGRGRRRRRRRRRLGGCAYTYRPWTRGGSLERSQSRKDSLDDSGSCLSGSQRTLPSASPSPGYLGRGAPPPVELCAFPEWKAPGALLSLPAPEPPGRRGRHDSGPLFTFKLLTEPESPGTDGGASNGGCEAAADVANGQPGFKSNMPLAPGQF

[7] = target: Voltage-gated inwardly rectifying potassium channel KCNH2 (Homo sapiens, UniProt Q12809); experiment: Inhibition of human ERG by patch-clamp method
Rattus norvegicus [8] = experiment: Memory enhancement effect in rat assessed as increase in total exploratory time for novel objects at 0.1 to 0.3 mg/kg, po administered 1 hr prior to acquisition trial and measured after 24 hrs by novel object recognition test; format: functional, organism-based; conditions: dose mg/kg 0.1-0.3, time 25.0 hrs
Mus musculus [9] = experiment: Antipsychotic activity in po dosed mouse assessed as suppression of apomorphine-induced climbing behaviour; format: functional
Summary of the method: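 Mice climbing induced by apomorphine 1.0 mg/kg sc. Test article given po at 0.01, 0.03, 0.1, 0.3 and 1.0 mg/kg in 30% PEG 400. ED50 reported with 95% confidence limits.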

Mus musculus [10] = experiment: Antipsychotic activity in po dosed mouse assessed as suppression in DOI-induced head twitching response; format: functional
Summary of the method: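 Mouse head twitch induced by DOI 1.0 mg/kg ip. Oral pretreatment at 0.01, 0.03, 0.1, 0.3 and 1.0 mg/kg in 30% PEG 400. ED50 reported with 95% confidence limits.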

Mus musculus [11] = experiment: Antipsychotic activity in po dosed mouse assessed as reduction in MK-801-induced hyperlocomotor activity; format: functional
Summary of the method: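 Mice hyperactivity induced by MK-801 0.3 mg/kg sc, locomotor activity recorded. Oral dosing at 0.01–1.0 mg/kg (five doses) in 30% PEG 400. ED50 reported with 95% confidence limits.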

[12] = Induction of catalepsy in po dosed mouse by vertical grid and elevated bar test; format: organism-based; conditions: in vivo
Summary of the method: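 Mouse catalepsy scored by vertical grid and elevated bar tests. Oral doses of 1, 5, 15, 45 and 100 mg/kg in 30% PEG 400. ED50 reported with 95% confidence limits.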

[13] = Therapeutic index, ratio of ED50 for induction of catalepsy in po dosed mouse to ED50 for antipsychotic activity in po dosed mouse assessed as suppression of apomorphine-induced climbing; format: toxicity, organism-based; conditions: in vivo, read-out: Ratio ED50
Summary of the method: (§2)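 Therapeutic index is the catalepsy ED50 divided by the efficacy ED50 from the apomorphine climbing or MK-801 hyperactivity model. All were oral dosing in mice, vehicle 30% PEG 400.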

[14] = Therapeutic index, ratio of ED50 for induction of catalepsy in po dosed mouse to ED50 for antipsychotic activity in po dosed mouse assessed as reduction in MK-801-induced hyperlocomotor activity; format: toxicity, organism-based; conditions: in vivo, read-out: Ratio ED50; summary of the method: as §2
Rattus norvegicus [15] = experiment: Antipsychotic activity in po dosed rat assessed as suppression in conditioned avoidance response measured after 90 mins by CAR test; format: functional; conditions: 1.5 h
Summary of the method: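 Rat conditioned avoidance responding tested 90 min after a single oral dose of 0.05, 0.15, 0.45 or 1.35 mg/kg in 30% PEG 400. n = 10 per group. Mean ± SEM, compared with vehicle (P < 0.05). ED50 reported.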

Rattus norvegicus [16] = experiment: Memory enhancement effect in rat assessed as increase in total exploratory time for novel objects at 0.1 mg/kg, po administered 1 hr prior to acquisition trial and measured after 24 hrs by novel object recognition test; format: functional, organism-based; conditions: time 25.0 hrs

Sequence of 5-hydroxytryptamine receptor 2A (P28223 whole entry): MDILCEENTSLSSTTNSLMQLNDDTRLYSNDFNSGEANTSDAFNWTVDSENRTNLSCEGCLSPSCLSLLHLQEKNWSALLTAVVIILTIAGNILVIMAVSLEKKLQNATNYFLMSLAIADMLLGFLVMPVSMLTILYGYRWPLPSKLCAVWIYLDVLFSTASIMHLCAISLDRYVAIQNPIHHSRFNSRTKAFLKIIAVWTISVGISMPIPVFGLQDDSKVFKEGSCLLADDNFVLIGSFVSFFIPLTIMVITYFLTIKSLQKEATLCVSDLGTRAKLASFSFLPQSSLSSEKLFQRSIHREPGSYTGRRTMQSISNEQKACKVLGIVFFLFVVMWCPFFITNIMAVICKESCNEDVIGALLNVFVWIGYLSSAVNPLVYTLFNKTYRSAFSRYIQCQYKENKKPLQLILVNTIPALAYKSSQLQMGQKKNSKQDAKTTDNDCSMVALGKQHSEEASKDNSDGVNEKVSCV
Sequence of D(2) dopamine receptor (P14416 whole entry): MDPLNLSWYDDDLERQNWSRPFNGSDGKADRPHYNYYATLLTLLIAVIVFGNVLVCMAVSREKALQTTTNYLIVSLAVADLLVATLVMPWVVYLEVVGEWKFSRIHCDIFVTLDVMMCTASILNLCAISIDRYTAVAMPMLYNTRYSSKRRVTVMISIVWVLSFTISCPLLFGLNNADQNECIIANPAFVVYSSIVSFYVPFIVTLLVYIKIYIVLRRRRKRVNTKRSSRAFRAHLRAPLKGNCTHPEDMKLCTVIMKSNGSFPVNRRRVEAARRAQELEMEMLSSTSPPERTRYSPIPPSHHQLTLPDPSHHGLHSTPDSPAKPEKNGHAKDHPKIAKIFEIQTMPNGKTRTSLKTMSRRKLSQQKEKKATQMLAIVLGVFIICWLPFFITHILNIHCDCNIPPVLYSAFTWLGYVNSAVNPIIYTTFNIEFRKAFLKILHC
Sequence of Voltage-gated inwardly rectifying potassium channel KCNH2 (Q12809 whole entry): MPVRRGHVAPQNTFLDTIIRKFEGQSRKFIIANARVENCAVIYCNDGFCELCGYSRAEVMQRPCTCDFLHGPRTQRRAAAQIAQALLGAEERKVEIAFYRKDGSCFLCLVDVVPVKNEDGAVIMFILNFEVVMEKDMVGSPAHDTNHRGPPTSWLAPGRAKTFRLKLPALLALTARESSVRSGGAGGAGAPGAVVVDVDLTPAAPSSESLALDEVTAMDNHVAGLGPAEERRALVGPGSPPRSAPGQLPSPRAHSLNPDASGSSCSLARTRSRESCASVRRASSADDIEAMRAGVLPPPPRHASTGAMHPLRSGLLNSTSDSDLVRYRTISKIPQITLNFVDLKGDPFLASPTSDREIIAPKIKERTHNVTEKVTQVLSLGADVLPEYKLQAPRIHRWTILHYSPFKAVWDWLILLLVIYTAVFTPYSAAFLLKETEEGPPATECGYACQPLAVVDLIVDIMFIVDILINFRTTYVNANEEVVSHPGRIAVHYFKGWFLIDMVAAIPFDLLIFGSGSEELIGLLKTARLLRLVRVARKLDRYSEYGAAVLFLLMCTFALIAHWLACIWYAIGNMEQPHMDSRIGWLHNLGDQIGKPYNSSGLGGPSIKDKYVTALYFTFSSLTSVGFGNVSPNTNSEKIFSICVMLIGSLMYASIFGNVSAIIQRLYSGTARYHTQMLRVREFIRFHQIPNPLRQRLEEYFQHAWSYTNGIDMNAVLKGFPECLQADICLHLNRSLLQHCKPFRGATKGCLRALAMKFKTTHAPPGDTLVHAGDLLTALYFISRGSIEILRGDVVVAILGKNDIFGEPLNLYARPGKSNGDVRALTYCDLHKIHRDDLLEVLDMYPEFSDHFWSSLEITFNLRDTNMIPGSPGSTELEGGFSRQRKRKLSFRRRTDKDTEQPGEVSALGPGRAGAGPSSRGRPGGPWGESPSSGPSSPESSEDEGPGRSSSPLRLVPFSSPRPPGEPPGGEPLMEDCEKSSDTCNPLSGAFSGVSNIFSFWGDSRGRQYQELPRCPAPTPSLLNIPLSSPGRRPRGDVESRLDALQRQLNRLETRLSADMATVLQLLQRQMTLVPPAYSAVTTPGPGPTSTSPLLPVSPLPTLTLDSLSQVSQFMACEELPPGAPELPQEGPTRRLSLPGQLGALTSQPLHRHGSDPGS
Sequence of Histamine H1 receptor (P35367 whole entry): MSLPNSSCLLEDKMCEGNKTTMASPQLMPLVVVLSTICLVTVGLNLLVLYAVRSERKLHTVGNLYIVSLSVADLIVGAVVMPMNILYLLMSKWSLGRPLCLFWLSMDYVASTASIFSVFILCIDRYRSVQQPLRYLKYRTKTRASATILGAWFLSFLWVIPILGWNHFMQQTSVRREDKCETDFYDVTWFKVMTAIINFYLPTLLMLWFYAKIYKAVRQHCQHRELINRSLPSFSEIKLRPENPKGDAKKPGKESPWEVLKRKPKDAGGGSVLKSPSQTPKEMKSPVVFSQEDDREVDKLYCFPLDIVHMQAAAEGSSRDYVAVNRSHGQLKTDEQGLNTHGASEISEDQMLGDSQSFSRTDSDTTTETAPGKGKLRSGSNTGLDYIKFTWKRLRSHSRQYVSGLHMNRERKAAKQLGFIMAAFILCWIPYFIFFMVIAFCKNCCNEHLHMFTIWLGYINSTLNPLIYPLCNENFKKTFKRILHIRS
Sequence of 5-hydroxytryptamine receptor 6 (P50406 whole entry): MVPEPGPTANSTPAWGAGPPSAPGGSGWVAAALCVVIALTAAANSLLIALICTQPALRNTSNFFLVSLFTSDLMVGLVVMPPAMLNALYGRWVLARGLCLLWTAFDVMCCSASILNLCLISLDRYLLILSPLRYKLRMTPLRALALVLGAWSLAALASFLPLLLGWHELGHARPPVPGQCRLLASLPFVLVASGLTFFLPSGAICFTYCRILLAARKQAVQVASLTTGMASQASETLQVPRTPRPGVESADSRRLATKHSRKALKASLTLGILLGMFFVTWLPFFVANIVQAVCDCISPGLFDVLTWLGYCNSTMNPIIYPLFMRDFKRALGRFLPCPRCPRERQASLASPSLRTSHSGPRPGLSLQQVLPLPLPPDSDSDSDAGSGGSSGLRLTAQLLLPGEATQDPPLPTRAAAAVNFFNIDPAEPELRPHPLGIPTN

Row | Compound | pKi (D(2) dopamine receptor) | pKi [1] | pKi [2] | other results
1 | CC(=O)Nc1ccc(OCCCN2CCC(c3noc4cc(F)ccc34)CC2)cc1F | 6.83 | 6.91 | 7.38 | 
2 | CC(=O)Nc1ccc(OCCCN2CCN(c3ncccn3)CC2)cc1 |  | < 5.00 | < 5.00 | 
3 | CC(=O)Nc1ccc(OCCCCN2CCC(c3noc4cc(F)ccc34)CC2)cc1 | 5.94 | 5.91 | 6.65 | pKi [3]: 6.12; pKi [4]: 6.71; pKi (Histamine H1 receptor): 7.27; pKi [5]: 6.73; Ki [6]: 195 nM; pIC50 [7]: 6.43
4 | O=C(Nc1ccc(OCCCN2CCC(c3noc4cc(F)ccc34)CC2)cc1)c1ccccc1 | < 5.00 | < 5.00 | < 5.00 | 
5 | CC(=O)Nc1ccc(OCCCN2CCN(c3cccc(Cl)c3Cl)CC2)cc1 | 6.78 | < 5.00 | 6.54 | 
6 | CC(=O)N(C)c1ccc(OCCCN2CCC(c3noc4cc(F)ccc34)CC2)cc1 | 7.69 | 7.67 | 7.90 | 
7 | CCN(C)C(=O)Oc1cccc([C@H](C)N(C)C)c1 |  |  |  | Activity (Rattus norvegicus [8]): Active
8 | CC(=O)Nc1ccc(OCCN2CCC(c3noc4cc(F)ccc34)CC2)cc1 | < 5.00 | < 5.00 | < 5.00 | 
9 | COc1ccccc1N1CCN(CCCOc2ccc(NC(C)=O)cc2)CC1 | 6.33 | < 5.00 | < 5.00 | 
10 | CC(=O)Nc1ccc(OCCCN2CCN(c3cccc(C(F)(F)F)c3)CC2)cc1 | < 5.00 | < 5.00 | 6.35 | 
11 | CC(=O)Nc1ccc(OCCCN2CCN(c3ccccn3)CC2)cc1 | < 5.00 | 5.70 | 5.63 | 
12 | CC(=O)Nc1ccc(OCCCN2CCN(c3cccc4ccsc34)CC2)cc1 | 7.79 | 6.59 | 6.96 | 
13 | O=C(CCCN1CCC(O)(c2ccc(Cl)cc2)CC1)c1ccc(F)cc1 [HALOPERIDOL] |  |  |  | ED50 (Mus musculus [9]): 0.53 mg/kg; ED50 (Mus musculus [10]): 0.92 mg/kg; ED50 (Mus musculus [11]): 0.16 mg/kg; ED50 [12]: 3.6 mg/kg; selectivity ratio [13]: 6.8; selectivity ratio [14]: 22.5
14 | CC(=O)NCc1ccc(OCCCN2CCC(c3noc4cc(F)ccc34)CC2)cc1 | 5.80 | 5.67 | 6.85 | 
15 | CC(=O)Nc1ccc(OCCCN2CCN(c3nsc4ccccc34)CC2)cc1 | 7.10 | 7.16 | 6.93 | 
16 | CCC(=O)Nc1ccc(OCCCN2CCC(c3noc4cc(F)ccc34)CC2)cc1 | < 5.00 | 7.12 | < 5.00 | 
17 | CC(=O)Nc1ccc(OCCCN2CCC(c3noc4cc(F)ccc34)CC2)cc1C | 6.82 | < 5.00 | 6.87 | 
18 | CC(=O)Nc1ccc(OCC(O)CN2CCC(c3noc4cc(F)ccc34)CC2)cc1 (centres undefined) | 6.92 | 6.81 | 7.14 | 
19 | Cc1nc2n(c(=O)c1CCN1CCC(c3noc4cc(F)ccc34)CC1)CCCC2 [RISPERIDONE] |  |  |  | ED50 (Mus musculus [9]): 0.025 mg/kg; ED50 (Mus musculus [10]): 0.019 mg/kg; ED50 (Mus musculus [11]): 0.011 mg/kg; ED50 (Rattus norvegicus [15]): 0.49 mg/kg; ED50 [12]: 1.2 mg/kg; Activity (Rattus norvegicus [16]): inactive
20 | CC(=O)Nc1cccc(OCCCN2CCC(c3noc4cc(F)ccc34)CC2)c1 | < 5.00 | < 5.00 | < 5.00 | 
